Data: the EternaBench riboswitch data

Test system: MS2 coat protein
Assay: apparent Kd, MS2 coat protein; higher = weaker binding; RNA-MaP array
Method in brief: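 Apparent Kd values come from the median of binding-curve fits to single clusters. To obtain them, designed RNAs transcribed on an Illumina sequencing chip from sequenced DNA templates were incubated at room temperature with fluorescently labeled MS2 coat protein at 1.5 nM to 3 μM, with or without input ligand, for 0.8–1.5 h at the lowest and 10–20 min at the highest concentrations. Designs measured on fewer than 10 clusters were excluded.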

[1] = designed as: ON switch for flavin mononucleotide, no ligand
[2] = ligand present: flavin mononucleotide, designed as: ON switch for flavin mononucleotide
[3] = designed as: OFF switch for flavin mononucleotide, no ligand
[4] = ligand present: flavin mononucleotide, designed as: OFF switch for flavin mononucleotide
[5] = designed as: OFF switch for tryptophan, no ligand
[6] = ligand present: tryptophan, designed as: OFF switch for tryptophan
[7] = designed as: ON switch for tryptophan, no ligand
[8] = ligand present: tryptophan, designed as: ON switch for tryptophan
[9] = designed as: OFF switch for theophylline, no ligand
[10] = ligand present: theophylline, designed as: OFF switch for theophylline
[11] = designed as: ON switch for theophylline, no ligand
[12] = ligand present: theophylline, designed as: ON switch for theophylline

Sequence | apparent Kd [1] | apparent Kd [2] | apparent Kd [3] | apparent Kd [4] | further results
AAAGAAAACGGAGGAUAUAGAAAUCCGAAUCCAAACCCGCCAACAUGAGGAUCACCCAUGUGCUUCUAGAAGGCCGAAUGCUAC | 19.8 nM | 17 nM |  |  | 
AAAGAAAGAGUGAGGAUAUGAUAUAAACAAAAGUAACAGAAGGCACAUGAGGAUCACCCAUGUGACUAUAGAAU |  |  | 6.08 nM | 5.62 nM | 
AAAUAAACCGAGGAUAUUAGAUUAGCAUACGAUUAAGAAGGCGGAACAUGAGGAUCACCCAUGUUGGGAGGUCU |  |  | 67.8 nM | 211 nM | 
AAAUCUAACGAGAAGGGAGUGGCCGGCCACUUAGCAGACAUGAGGAUCACCCAUGUGAAGAUCACUCAGGAUAUCGAUAAUCCA | 24.9 nM | 22.7 nM |  |  | 
AAAUGUACGAAGAAGGCUCUGCCACUGGCCGAGAGAGGAUAUUCACACAUGAGGAUCACCCAUGUCGAACAAAGUACACAGAGC | 8.43 nM | 7.06 nM |  |  | 
AAUAUGUAAGGAUAUACUGAAAUAAUAAUAAUAAUAAAUGAGUAGAAGGAACAUGAGGAUCACCCAUGUGAAAC |  |  | 8.71 nM | 8.07 nM | 
AAUGAGGCCUCUCAACAUGAGGAUCACCCAUGUAACGGAACAAAGGAUAUGGUCCAACUACUAACCCAGAAGGUUGUGACAGAA | 49.1 nM | 40.6 nM |  |  | 
AAUGGGCGAGUAGAGCAUAAUUUCCACUCCCGAGGACCGGUACGGCCGCCACUCGUUCGCUCACAUGAGGAUCACCCAUGUGGUC |  |  |  |  | apparent Kd [5]: 32.3 nM; apparent Kd [6]: 57.2 nM
AAUUAUACAUGAGGAUCACCCAUGUCAAAUAUUGAUAGCUGGCAGGAUAUGAUAGAGACGGAAACUCAGAAGGGCCCGAUGAAC | 15 nM | 12.6 nM |  |  | 
ACAACUCUCACAGGAUAUUGACAUGAGGAUCACCCAUGUAAUCCAGGGCGAACAUAGGACUGACACAAGAAGGGUGACACCAUC | 20.1 nM | 16.1 nM |  |  | 
ACACAAACAGAAGGAUAUUUCACCAACAAGUCGAAAGAAGGUCUAGUACAUGAGGAUCACCCAUGUCUCAGUACAUCGCCGGUU |  |  | 33.7 nM | 30.9 nM | 
ACACCUAUAGUGAGGAUAUAGAUCGAAACAAUCGACAAGAAGGCACAUGAGGAUCACCCAUGUAAGGCGCAAAU |  |  | 6.55 nM | 5.97 nM | 
ACAGCACAUGAGGAUCACCCAUGUCGACAUGUAUUAGGAUAUGAUCCGCGCUAGACACCAUCAGAAGGAAUACCGA | 43 nM | 23.7 nM |  |  | 
ACAUGAGGAUCACCCAUGUAAUAUAUAAAGACUAAAACUAGUUAGGAUAUAUCACAUGUACAGGGAUAGAAGGAACUAGUCUGC | 7.15 nM | 5.84 nM |  |  | 
ACAUGAGGAUCACCCAUGUUCUCAAGUAUAAUAGAUAAAUCAAGAAGGGCUAAUCGACCGAAUAAGCAGGAUAUUGUGAUAUGG |  |  | 18.3 nM | 21.2 nM | 
ACCUCGUAAGGAUAUAGAUGCCCGUACACAACAACAGAACUCUAGAAGGUACAUGAGGAUCACCCAUGUUGAUG |  |  | 21.5 nM | 20.9 nM | 
ACGAAACAAGCGGCCGCCACUUCGUGGUGCUAAGGCUUGAUACUACAUGAGGAUCACCCAUGUCGAAGGACCGGGCUUGCGACUG |  |  |  |  | apparent Kd [7]: 53.9 nM; apparent Kd [8]: 51.9 nM
ACGAGCACCUCAGGAUAUGGAAAGGACUCUUCAUUGGCUACUCGAACAUGAGGAUCACCCAUGUUCCAGAAGGGAGGAGAAGCC |  |  | 7.07 nM | 11.6 nM | 
ACGUGACACGAGAAGGGUCUUAAAUGUUGAUUGACAGGAUAUCGUUCCCACGAUACAUAGACGGACAUGAGGAUCACCCAUGUG | 85.8 nM | 30.3 nM |  |  | 
ACGUGGCAACAUGAGGAUCACCCAUGUAAAGAUAAUGAUUACAGAAGGCCCGGAGGAAGGCAAAGGGAGGAUAUGUGUGCCUAC | 29.8 nM | 12.7 nM |  |  | 
ACGUUCCUGAGAGGAUAUUCCAACAUGAGGAUCACCCAUGUAGAUGGUCGAUGCUUCCAUUCAGCGAAGAAGGCUCUAAAGGGC |  |  | 22.3 nM | 15.7 nM | 
ACGUUGCAGCAAGGAUAUUCGAGACUACUAGAAGAAGAAGGUGCCGUGCUCUUCACAUGAGGAUCACCCAUGUGGCGUUAAUUU |  |  | 9.11 nM | 8.35 nM | 
ACUCGUUAAGGAUAUACUCGGUUUACUUGCAUGUUCGGCGCACAUGAGGAUCACCCAUGUAGAAGGUAAUAUUC |  |  | 24.6 nM | 27.2 nM | 
AGACCAUCCUUAGGAUAUGGCUAUCUUAUCAAGCCAGAAGGAAGGGCCUCAUCUAACAUGAGGAUCACCCAUGUGCGCAAGUUU |  |  | 81.3 nM | 51.9 nM | 
AGCACAAUAGGAUAUACAUGAGGAUCACCCAUGUAGAAAUUUGGUACCCGGGUGUCUUGUAGAAGGAUAGAAGA |  |  | 16.4 nM | 15.1 nM | 
AGCCAAUAAGGAUAUACAUUUAGAGAUCAUCGUACAAAGUAACAUGAGGAUCACCCAUGUAGAAGGUAUGCAGC |  |  | 10.2 nM | 11.3 nM | 
AGGCAACAUGAGGAUCACCCAUGUCAGGAUAUAGUAAACACAAAUACGAGAAAUAUAACUAGAAGGGACAUAAU |  |  | 16.6 nM | 18.5 nM | 

Sequence | apparent Kd [1] | apparent Kd [2] | apparent Kd [3] | apparent Kd [4] | further results
AGUCAAAAUUAGAAGGAGCGUUGACCCUGUUAGCUAGGAUAUAAUUCAUGCGAACAUGAGGAUCACCCAUGUAGACGUACCAAC | 86.5 nM | 44.9 nM |  |  | 
AGUGCAAAUGUAGGAUAUGGACAUGAGGAUCACCCAUGUCAUUAAUAUUAUCGGUCCAAUUUUCUCCAGAAGGACAAAGGCUUG |  |  | 11.6 nM | 10.1 nM | 
AGUUCUGGAGGAUAUACAUCCUCAAUGUCCAACCUGCGGAUACAUGAGGAUCACCCAUGUAGAAGGCCACACAA |  |  | 6.53 nM | 9.75 nM | 
AUCUUUGUAGGAUAUCCUGAGGCAAACAUGAGGAUCACCCAUGUCCCAAGAAUGACUAAAGGAGAAGGACACUCGG |  |  | 20.6 nM | 20.7 nM | 
AUGGACCCAAAGAAGGAGAUCUGGACGACCCAUCUAGGAUAUUUGGCGCGCCCAUCCACCUGCACAUGAGGAUCACCCAUGUCG | 11.9 nM | 9.55 nM |  |  | 
AUGGGUACCACAGGAUAUUAGUAACACAUGAGGAUCACCCAUGUUUUACCGCUUGAAGCUUAGACUAAGAAGGGUGGCUUAGAA | 55.1 nM | 23.9 nM |  |  | 
AUGUAGCCGUCGACUGUACCUUAUGCCGAUACCAGCUACCCGUGAAGCCCUUGGCAGCGGGAAACAUGAGGAUCACCCAUGUCAG |  |  |  |  | apparent Kd [9]: 23.9 nM; apparent Kd [10]: 41.3 nM
AUUAAUUCAGGAUAUACAUGAGGAUCACCCAUGUGGCGAAAGAACAUAUAGGAAACAAGUAGAAGGGAAUAGAU |  |  | 17.9 nM | 16.4 nM | 
AUUCAAAUAACAGGAUAUGACAUAAACUACGAAUCAGAAGGGUUACAUAAAUCAACAUGAGGAUCACCCAUGUAUACUCCACAA | 17.5 nM | 11.7 nM |  |  | 
AUUGGAGACUGGUACAUGAGGAUCACCCAUGUUAAUAACAGUAGAAGGCCCGCGGUUAGAAGAUGGGAGGAUAUACACGUGGGU |  |  | 10.4 nM | 17.8 nM | 
CAGCCACAUGAGGAUCACCCAUGUGAUGAUACCAGCUUCGUCUUAAGCCCUUGGCAGCAUAUCUCUUUGUUCUCAUACAUAGCAU |  |  |  |  | apparent Kd [11]: 11.1 nM; apparent Kd [12]: 12.3 nM
CAGUCUCUAGCGGCCGCCACUGUUCUGCUGGUGCUGCUGAACGAACAUGAGGAUCACCCAUGUCUCAGGACCGGGCUUCAGACUC |  |  |  |  | apparent Kd [7]: 26.1 nM; apparent Kd [8]: 26.9 nM
CAUCGUCGGUCGGCCGCCACUACUGGACAUGAGGAUCACCCAUGUGGCCCGCUGUAUUAACCGCGUAGGACCGGGACGGGAGGUA |  |  |  |  | apparent Kd [5]: 30 nM; apparent Kd [6]: 32.9 nM
CAUUCCAAGGCGGAGGAUAUUCGGAUCGCCACAUGAGGAUCACCCAUGUACGAGUAGUCUGCAACGAAGAAGGCCGUACGUCACCA | 10.5 nM | 6.57 nM |  |  | 
CAUUCGAAGGUGAGGAUAUAGCUACAGUUAAAUGUCUAGAAGGCACAUGAGGAUCACCCAUGUAGGGUCUCUCA |  |  | 238 nM | 630 nM | 
CAUUGAGCAGCUGAUACCAGUGCCUGAACUUACAUGAGGAUCACCCAUGUAUGCCCAAAACACCCUUGGCAGCAGAGGAAGAUCG |  |  |  |  | apparent Kd [11]: 14.5 nM; apparent Kd [12]: 13.9 nM
CCAACCUGUCGAGCACCAUAACAUGAGGAUCACCCAUGUAUCAGAAGGUGUGUGAGUAAGGAAGACAAGGAUAUGACUCGACGC | 16.9 nM | 12.7 nM |  |  | 
CCAUGAAGAUAGGAUAUAGGUCGAGUUCCCGAACAAGAAGGAUCGACAUGAGGAUCACCCAUGUGCAUCCAUGA |  |  | 27.1 nM | 21.1 nM | 
CCAUGCGUUGAGAAGGUGCUCGGGAAUCCACAUGAGGAUCACCCAUGUUGACUAGUAAGGCAUCGCAAGGAUAUCAGCUAUCUC |  |  | 28.8 nM | 25.3 nM | 
CCCAACAUGAGGAUCACCCAUGUUCCGGGUCGAGGACCGGUACGGCCGCCACUCGGUAUGAUGGGUGUGCAGCGUAUCUGCACCA |  |  |  |  | apparent Kd [7]: 38.5 nM; apparent Kd [8]: 17.2 nM
CCGCUCGGGACAUGAGGAUCACCCAUGUUACCUUGCCGUGAGAGAAGGGACACGGCCAGCUCAUGUCAGGAUAUCUCAGCGUAU | 48.3 nM | 12.4 nM |  |  | 
CCGUAUCGACCAGGAUAUUCAAUAGCGCCACAUGAGGAUCACCCAUGUUUAUAUCUUCAUGGAAGGAAGAAGGGGUACAAGCGG |  |  | 199 nM | 240 nM | 
CCUAACUGCGAGAAGGUACAGCGAUAGUGACUGUAAGGAUAUCGGGCGGUGCAUAUCUUAGUAAUACAUGAGGAUCACCCAUGU |  |  | 8.7 nM | 6.82 nM | 
CCUAGACAAGAGAAGGUUGAGAAGAAACUUUGCAAAGGAUAUCUAAACAUGAGGAUCACCCAUGUCGAUAUAUGGGUAGGCGAA |  |  | 102 nM | 91.4 nM | 
CCUCCUCAUCGAGGAUAUUGGGUCUGACCUCCAUUUAGACAUGAGGAUCACCCAUGUAAAGUGUCCAAGAAGGCGAUACCGGGA | 817 nM | 648 nM |  |  | 
CCUCCUUGUACGGCCGCCACUGCAUCUCUGGAUACUCCGAUAAUACAUGAGGAUCACCCAUGUUACAGGACCGGGUAUAUAUUAC |  |  |  |  | apparent Kd [7]: 15 nM; apparent Kd [8]: 16 nM
CCUGGAUCAGAUCUUAAAGGCGGUUCUGAUACCAGUCUUUUCCGAGACCCUUGGCAGCAGAACACAUGAGGAUCACCCAUGUAAA |  |  |  |  | apparent Kd [9]: 52.4 nM; apparent Kd [10]: 46.5 nM
